Compound activity as filed in PubChem.
STAT3 act = increases IL-6 driven STAT3 reporter signal | U3A cells, IL-6 STAT3-luciferase reporter, luminescence; 100% = signal with IL-6 EC80 alone | activation (% of control), % at 5.6 µM | 190,000 compounds, 0.91% hits;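 active = activation above the screen-wide mean of compound activation plus 3 SD, cut at about 130% in these data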;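 note: 0% = background luminescence of wells with medium and substrate only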
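Test system: Human STAT1-deficient U3A cells with stable STAT3-luciferase reporter | Also added: Interleukin-6, 33 ng/mL | Timing: Compound pre-incubation 1 h before IL-6, then 6 h stimulation at 37 °C | Technique: Luciferase reporter luminescence | Read-out: Percent of IL-6-only median luminescence | Benchmarks: IL-6-only wells as 100% reference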
NF-kB expr up = raises NF-kB expression in human neuronal cells; 190,000 compounds, 1.6% hits; fold change at 12.5 µM; NF-kB reporter expression; hits give high values; in the data active = fold change above about 3.3
STAT3 blocker = STAT3 signaling inhibition. 190,000 compounds, 0.89% hits. U3A cells, IL-6 STAT3-luciferase reporter, luminescence; host cell line lacks STAT1. inhibition, % at 5.5 µM;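 active = inhibition above the mean inhibition across all screened compounds plus 3 SD, cut at about 44% in these data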;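 note: 0% = DMSO only wells and 100% = 100 µM nifuroxazide control wells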
APP 5'UTR act = APP 5'UTR luciferase reporter activation; activation, % at 2 µM; 190,000 compounds, 1% hits; SH-SY5Y APP 5'UTR luciferase reporter, luminescence; zero percent = DMSO vehicle wells;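 active = activation above a set limit, based on mean plus 3 SD of controls, cut at about 140% in these data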
STAT1 inh = reduces IFN-gamma driven STAT1 reporter signal. NIH 3T3 STAT1-luciferase reporter, luminescence. inhibition, % at 5.5 µM. 200,000 compounds, 0.35% hits;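 active = inhibition above a set limit, the mean inhibition across all tested compounds plus 3 SD, cut at about 34% in these data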;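 note: 0% = IFN-gamma with DMSO and 100% = IFN-gamma with 300 µM nifuroxazide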
STAT1 act = activators of IFN-gamma induced STAT1 signaling; activation (% of control), % at 5.5 µM; NIH 3T3 STAT1-luciferase reporter, luminescence; 100% = IFN-gamma alone, no compound; 200,000 compounds, 2.6% hits;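 active = activation above the screen-wide mean activation plus 3 SD, cut at about 130% in these data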;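 note: raw ratio to IFN-gamma control signal so 100% means no change and 0% no light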
Numbers without * were called inactive; . = not tested or not shown. In the library only some 5.1% were active in any assay of this set; here they are far more common.

SMILES	STAT3 act	NF-kB expr up	STAT3 blocker	APP 5'UTR act	STAT1 inh	STAT1 act
CS(=O)(=O)N1CCN(c2ccc(NC(=O)c3ccc(Br)o3)cc2)CC1	99	1.9	5	27	-33	130*
COc1cccc2cc(-c3ccccc3)c(=O)oc12	84	4.7*	23	152*	-48	142*
COc1cc(OC)c(/C=N/n2c(C)nnc2C)c(OC)c1	95	1	10	-14	-1	100
O=C(c1ccc(-c2ccc(Cl)cc2Cl)o1)N1CCOCC1	101	3	4	80	-42	138*
CCCn1c(SCC(=O)c2c[nH]c3ccccc23)nnc1-c1ccncc1	131	0.92	-34	6	22	80
CC(=O)c1ccc(NC(=O)NCc2ccc(F)cc2)cc1	94	1.1	15	12	-7	107
O=C(Nc1ccc(N2CCCCC2)cc1)c1ccc2c(c1)OCCO2	75	3.8*	33	135*	-36	133*
Cc1ccc(-c2nc(-c3ccccn3)no2)cc1	10	0.3	107*	-39	90*	17
CC(C)=CCN1CCN(Cc2cc(C(C)C)n[nH]2)CC1CCO (configuration not stated)	108	1	-6	2	-3	100
Nc1ncnc2c1C1(CCCCC1)Cc1ccccc1-2	89	1.1	16	-6	-2	102
O=C(COC(=O)C1=COCCO1)NCc1ccc(Cl)cc1	105	0.94	0	9	2	98
COc1ccccc1N1CCN(C(=O)c2ccc(S(=O)(=O)N3CCCCCC3)cc2)CC1	91	0.68	14	26	4	96
Cc1csc(NC(=O)c2cn3ccccc3n2)n1	23	0.97	96*	68	65*	39
CCOC(=O)C1=NNC2(c3ccc(Cl)cc3)C(=O)N(c3ccc(C)cc3)C(=O)C12 (configuration not stated)	101	1	4	2	5	95
O=C(O)c1c(-c2ccc(Cl)cc2)cn2ccccc12	112	2.1	-14	16	-38	135*
CCc1nnc(NS(=O)(=O)c2ccc(NC(=O)c3cccc(Cl)c3)cc2)s1	106	1.1	-2	-6	3	97
O=C1NC(=O)C2(COC(c3cccc([N+](=O)[O-])c3)OC2)S1 (configuration not stated)	107	1.2	-9	3	-4	104
CS(=O)(=O)N1CCC(C(=O)Nc2cc(Cl)cc(Cl)c2)CC1	88	0.99	24	25	-9	107
Fc1ccc(CSc2nc3ccccc3[nH]2)cc1	89	4.8*	13	79	-32	129*
O=c1[nH]c(Cc2ccccn2)nc2scc(-c3ccccc3Cl)c12	97	0.83	10	8	-6	105
Cc1noc(C)c1C(=O)Nc1sc(C)c(-c2ccccc2)c1C#N	98	0.48	4	-5	2	100
COc1cc(SC)ccc1C(=O)Nc1ccc(Cl)cn1	18	1.4	100*	148*	80*	26
O=C(CC1Sc2ccccc2NC1=O)Nc1ccccc1[N+](=O)[O-] (configuration not stated)	96	0.89	7	-5	6	95
Cc1nc(-c2ccccc2)sc1-c1ccnn1C	89	6.4*	16	141*	-46	141*
COc1ccc(N/C=C2\CCc3ccccc3C2=O)cc1	25	1.8	90*	156*	76*	28
SMILES	STAT3 act	NF-kB expr up	STAT3 blocker	APP 5'UTR act	STAT1 inh	STAT1 act
CN(CC(=O)NCc1ccccc1Cl)CC(=O)Nc1cccc(F)c1	101	0.98	5	9	1	97
CC1CCCC/C1=N\NC(=S)Nc1cccnc1 (configuration not stated)	97	4.9*	5	26	-4	102
Cc1cc(C(=O)CN2CCCC2)c(C)n1-c1ccc(Cl)cc1	113	1.1	-14	-9	4	96
COc1ccc(OC)c(/C=C2\SC(=S)N(Cc3cccnc3)C2=O)c1	95	3.9*	8	-13	0	100
Cc1nc(N/N=C/c2ccccn2)sc1C	25	1.1	89*	-5	80*	29
COc1ccccc1NC(=O)COc1ccc(C(=O)NC2CCCc3ccccc32)cc1OC (configuration not stated)	104	0.97	1	-6	-15	111
O=C(/C=C/Nc1ccc(Oc2ccccc2)cc1)c1ccco1	74	5.4*	34	164*	-46	140*
COc1ccc(OCC(=O)Nc2cccc(NC(=O)c3ccco3)c2)cc1	99	1.3	5	-9	-7	105
COc1ccc2c(c1)[nH]c1c(N3CCN(Cc4ccc5c(c4)OCO5)CC3)ncnc12	40	0.35	77*	-3	32	71
CC(NC(=O)CCCn1cc([N+](=O)[O-])cn1)c1ccccc1 (configuration not stated)	99	1.6	4	-3	3	96
Cc1cccc(NC(=O)CC2SC(=O)N(c3ccccc3)C2=O)c1 (configuration not stated)	100	1	1	-26	-3	103
Cc1cc(S(=O)(=O)N2CCOCC2)ccc1F	99	4.4*	1	14	5	95
CCOC(=S)SCC(=O)Nc1nc(-c2ccc(Br)cc2)cs1	108	4.6*	-6	-32	-9	108
Cc1cccc(OCC(=O)O/N=C(\N)c2ccccn2)c1C	104	2.2	-1	72	-43	138*
COc1ccc(-c2nnnn2-c2ccc(F)cc2F)cc1	102	3.9*	5	6	3	96
O=C(OCC(=O)c1c[nH]c2ccccc12)C1=COCCO1	121	2.4	-23	37	-31	129*
O=C(Nc1ccccn1)c1ccc([N+](=O)[O-])o1	95	4.3*	6	-27	6	94
CCc1cc2c(SCC(=O)NC(=O)c3cccn3C)ncnc2s1	110	0.91	-10	6	5	94
CCN1C(=O)CC(C(=O)O)SC1=Nc1ccc(OC)cc1 (configuration not stated)	101	1.1	8	20	-5	104
Cc1ccc(C(=O)CSc2nnc(CNc3ccc(F)cc3)o2)cc1	93	1.7	10	-4	1	98
O=C(Oc1ccc(Cl)c2ccccc12)N1CCCCC1	102	1.5	0	10	-3	103
CC1(c2ccccc2)NC(=S)N2C1NC(=S)N2c1ccccc1 (configuration not stated)	98	1.5	7	1	-3	103
C/C(=N\NC(=O)c1ccccc1)c1cccc(Br)c1	88	1.8	18	62	-20	117
N#Cc1cc2c(nc1SCc1nc3ccccc3[nH]1)CCC2	92	1.6	15	248*	-30	127
CNc1oc(-c2ccc(Cl)cc2)nc1C#N	92	2.3	11	34	-35	132*
O=C(COC(=O)c1cncc(Br)c1)NCc1ccc2c(c1)OCO2	104	1.3	2	17	-2	101
